Results: ChEMBL document CHEMBL1126773, “Synthesis, physicochemical properties, and biological evaluation of N-substituted 2-alkyl-3-hydroxy-4(1H)-pyridinones: orally active iron chelators with clinical potential” (J Med Chem, 1993)

What was measured:
[1] = Partition coefficient (logD7.4); assay type: physicochemical; conditions: octanol/water, pH 7.4
How it was run: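 Automated filter-probe partitioning between MOPS buffer (50 mM, pH 7.4) and octan-1-ol, each phase pre-equilibrated with the other and purged with nitrogen. UV absorbance was read until stable, then octanol was added in at least 10 aliquots. An estimate came from each addition, giving a mean and standard deviation.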

[2] = molecular target: Serotransferrin (Homo sapiens) (UniProt P02787); assay: Percentage of removal of iron from iron-protein-transferrin; assay type: functional; parameters: concentration or dose not given beside the values
Sequence of Serotransferrin (Homo sapiens) (P02787 whole entry): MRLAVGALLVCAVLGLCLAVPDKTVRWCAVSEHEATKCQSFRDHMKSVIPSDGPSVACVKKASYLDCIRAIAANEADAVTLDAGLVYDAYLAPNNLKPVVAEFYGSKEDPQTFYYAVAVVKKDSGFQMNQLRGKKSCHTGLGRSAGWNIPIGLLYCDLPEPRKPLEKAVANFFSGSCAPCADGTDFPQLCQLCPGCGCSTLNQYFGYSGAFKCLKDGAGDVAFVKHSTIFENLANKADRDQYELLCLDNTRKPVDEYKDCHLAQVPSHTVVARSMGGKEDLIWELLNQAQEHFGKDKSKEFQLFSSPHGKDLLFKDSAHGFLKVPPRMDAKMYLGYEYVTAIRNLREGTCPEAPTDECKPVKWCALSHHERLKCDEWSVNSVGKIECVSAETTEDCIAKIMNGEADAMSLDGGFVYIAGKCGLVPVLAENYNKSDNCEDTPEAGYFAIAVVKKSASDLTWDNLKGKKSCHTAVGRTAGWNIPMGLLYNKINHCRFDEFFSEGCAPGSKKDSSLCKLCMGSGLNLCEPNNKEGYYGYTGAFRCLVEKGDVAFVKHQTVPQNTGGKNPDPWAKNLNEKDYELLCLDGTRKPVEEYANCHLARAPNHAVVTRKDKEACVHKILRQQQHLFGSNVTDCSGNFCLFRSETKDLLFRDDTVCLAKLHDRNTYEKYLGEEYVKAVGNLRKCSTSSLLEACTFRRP
How it was run: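 Human transferrin, Fe(III)-loaded (50 μM), was mixed with chelator (100 μM) in MOPS (0.05 M, pH 7.4, 25 °C) with 25 mM NaHCO3. Absorbance at 400–500 nm was scanned every 2 min for 10 min, then every 5 min up to 3 h.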

[3] = species: Equus caballus; assay: Percentage of removal of iron from iron-protein-ferritin; assay type: functional; parameters: concentration or dose not given beside the values
How it was run: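 Horse spleen ferritin (iron cores equivalent to 450 μM) was incubated with chelator (5 mM) in HEPES (0.1 M, pH 7.2) at 37 °C for up to 36 h. Samples were ultrafiltered to separate the Fe(III) complex, and the filtrate absorbance was read (450 nm; concentrations from ε max).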

[4] = Acid dissociation constant (pKa1) was determined; assay type: physicochemical; conditions: for pKa: read-out: pKa1
How it was run: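 Simultaneous spectrophotometric/potentiometric titration of the ligand. Temperature held at 22.5 ± 0.1 °C, ionic strength 0.1 with KNO3. pKa values were obtained by global optimization across titrations at several ligand concentrations.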

[5] = Logarithm of cumulative stability constant was determined
[6] = Acid dissociation constant (pKa2) was determined
[7] = Percentage of release of lactic dehydrogenase from rat hepatocytes; assay type: functional, Hepatocyte
How it was run: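 Primary rat hepatocytes were plated at 1 × 10⁶/dish, pulsed 17 h with human diferric ⁵⁹Fe-transferrin (100 µg/mL), washed, then exposed to chelators in triplicate. LDH was measured in the supernatant at 6 h.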

[8] = species: Rattus norvegicus; assay: Percentage of mobilization of iron in 2 hours from rat hepatocytes; assay type: functional, Hepatocyte

**Q.** With `Cc1c(O)c(=O)ccn1CCCCO` as the molecule, how does the logD [1] read?
**A.** The logD was -0.742.

**Q.** Which results are given for `COCCn1ccc(=O)c(O)c1C`?
**A.** Activity [2]: 55%; Activity [3]: 28%; logD [1]: -0.409

**Q.** Which logD [1] does the source give for `Cc1c(O)c(=O)ccn1CCC(=O)N(C)C` here?
**A.** The logD was -1.16.

**Q.** With `CCc1c(O)c(=O)ccn1C` as the molecule, how does the logD [1] read?
**A.** The logD was -0.205.

**Q.** For `CCCn1ccc(=O)c(O)c1CC`, which logD [1] is on record?
**A.** Its logD is 0.702.

**Q.** Which logD [1] does the source give for `CCCCCCn1ccc(=O)c(O)c1C` here?
**A.** Its logD is 1.9.

**Q.** With `CCNC(=O)CCn1ccc(=O)c(O)c1C` as the molecule, how does the logD [1] read?
**A.** Its logD is -0.818.

**Q.** Which pKa [4] does the source give for `CCn1ccc(=O)c(O)c1C` here?
**A.** The pKa was 3.65.

**Q.** And the “Log beta3” value [5]?
**A.** Its value is 37.7.

**Q.** What about the pKa ([6]; pKa2) of the same molecule?
**A.** The pKa was 9.88.

**Q.** What about the logD [1] of the same molecule?
**A.** Its logD is -0.31.

**Q.** With `Cc1c(O)c(=O)ccn1CCCO` as the molecule, how does the logD [1] read?
**A.** The logD was -0.879.

**Q.** What does the source list for `Cc1c(O)c(=O)ccn1C` [DEFERIPRONE]?
**A.** Activity [2]: 54%; Log beta3 [5]: 37.2; Activity [3]: 34%; logD [1]: -0.77

**Q.** With `COCC(C)n1ccc(=O)c(O)c1C` (stereo not drawn) as the molecule, how does the logD [1] read?
**A.** The logD was -0.26.

**Q.** For `CCCCn1ccc(=O)c(O)c1CC`, which logD [1] is on record?
**A.** The logD was 1.22.

**Q.** For `CCn1cccc(O)c1=O`, which Activity [7] is on record?
**A.** The Activity was 102%.

**Q.** What about the Activity [8] of the same molecule?
**A.** The Activity was 115%.

**Q.** And the “Log beta3” value [5]?
**A.** The value was 32.

**Q.** With `Cc1c(O)c(=O)ccn1C(C)C` as the molecule, how does the Activity [2] read?
**A.** Its Activity is 51%.

**Q.** What about the Activity [3] of the same molecule?
**A.** The Activity was 26%.

**Q.** What about the logD [1] of the same molecule?
**A.** Its logD is 0.0492.

**Q.** With `Cc1c(O)c(=O)ccn1CCN` as the molecule, how does the Activity [2] read?
**A.** The Activity was 56%.

**Q.** And the Activity [3]?
**A.** Its Activity is 23%.

**Q.** What about the logD [1] of the same molecule?
**A.** The logD was -1.55.

**Q.** With `CCc1c(O)c(=O)ccn1C(C)C` as the molecule, how does the logD [1] read?
**A.** Its logD is 0.732.

**Q.** Which Activity [2] does the source give for `Cc1c(O)c(=O)ccn1CCCC(=O)O` here?
**A.** Its Activity is 53%.

**Q.** And the Activity [3]?
**A.** The Activity was 12%.

**Q.** Which results are given for `Oc1ccncc1O`?
**A.** pKa1 [4]: 3.6; pKa [4]: 3.34; pKa2 [6]: 9.6; pKa ([6]; pKa2): 9.01

**Q.** For `CCCNC(=O)CCn1ccc(=O)c(O)c1C`, which logD [1] is on record?
**A.** The logD was -0.396.

**Q.** For `CCc1c(O)c(=O)ccn1CCO`, which logD [1] is on record?
**A.** Its logD is -0.658.

**Q.** Which logD [1] does the source give for `CCOCCCn1ccc(=O)c(O)c1CC` here?
**A.** The logD was 0.716.

**Q.** With `CCCCCn1ccc(=O)c(O)c1C` as the molecule, how does the logD [1] read?
**A.** Its logD is 1.24.

**Q.** With `Cc1c(O)c(=O)ccn1CCC(=O)NC(C)C` as the molecule, how does the logD [1] read?
**A.** The logD was -0.471.

**Q.** For `CCCCCCn1ccc(=O)c(O)c1CC`, which logD [1] is on record?
**A.** Its logD is 2.28.

**Q.** For `CCOCCCn1ccc(=O)c(O)c1C`, which Activity [2] is on record?
**A.** Its Activity is 49%.

**Q.** What about the logD [1] of the same molecule?
**A.** The logD was 0.121.

**Q.** Which results are given for `CC(=O)N(O)CCCCCNC(=O)CCC(=O)N(O)CCCCCNC(=O)CCC(=O)N(O)CCCCCN`?
**A.** Activity [2]: 5%; Activity [3]: 11%

**Q.** For `Cc1c(O)c(=O)ccn1CCCN`, which logD [1] is on record?
**A.** The logD was -2.1.

**Q.** For `CCc1nccc(O)c1O`, which logD [1] is on record?
**A.** Its logD is 0.0453.

**Q.** For `CC(=O)NO` [ACETOHYDROXAMIC ACID], which “Log beta3” value [5] is on record?
**A.** The value was 28.3.

**Q.** What about the pKa ([6]; pKa2) of the same molecule?
**A.** Its pKa is 9.4.

**Q.** For `CCc1c(O)c(=O)ccn1CCOC`, which logD [1] is on record?
**A.** Its logD is 0.0414.

**Q.** Which Activity [7] does the source give for `Oc1cccc2cccnc12` [OXYQUINOLINE] here?
**A.** The Activity was 260%.

**Q.** What about the Activity [8] of the same molecule?
**A.** The Activity was 110%.

**Q.** And the “Log beta3” value [5]?
**A.** The value was 37.

**Q.** For `CCN(C)C(=O)CCn1ccc(=O)c(O)c1C`, which logD [1] is on record?
**A.** Its logD is -0.686.

**Q.** Which results are given for `CCCCn1ccc(=O)c(O)c1C`?
**A.** Activity [2]: 52%; pKa [4]: 3.62; pKa ([6]; pKa2): 9.87; logD [1]: 0.703

**Q.** With `CNC(=O)CCn1ccc(=O)c(O)c1C` as the molecule, how does the logD [1] read?
**A.** Its logD is -1.1.

**Q.** Which Activity [7] does the source give for `O/N=C/c1ccccn1` here?
**A.** The Activity was 108%.

**Q.** And the Activity [8]?
**A.** Its Activity is 108%.

**Q.** And the “Log beta3” value [5]?
**A.** The value was 30.

**Q.** What does the source list for `Oc1ccccc1O` [CATECHOL]?
**A.** pKa [4]: 9.2; Log beta3 [5]: 44.9; pKa [6]: 13.3

**Q.** For `Cc1c(O)c(=O)ccn1CCO`, which Activity [2] is on record?
**A.** Its Activity is 47%.

**Q.** What about the Activity [3] of the same molecule?
**A.** Its Activity is 29%.

**Q.** And the logD [1]?
**A.** Its logD is -1.1.

**Q.** Which logD [1] does the source give for `CCc1c(O)c(=O)ccn1CC` here?
**A.** Its logD is 0.25.

**Q.** With `CCCCCCCCn1ccc(=O)c(O)c1C` as the molecule, how does the logD [1] read?
**A.** Its logD is 2.88.

**Q.** Which results are given for `CCCn1ccc(=O)c(O)c1C`?
**A.** Activity [2]: 52%; pKa [4]: 3.62; Activity [7]: 105%; Activity [8]: 252%; Log beta3 [5]: 37.7; Activity [3]: 28%; pKa ([6]; pKa2): 9.92

**Q.** For `CCN(CC)C(=O)CCn1ccc(=O)c(O)c1C`, which logD [1] is on record?
**A.** Its logD is -0.361.

**Q.** What does the source list for `Cc1nccc(O)c1O`?
**A.** pKa [4]: 3.7; Log beta3 [5]: 37.2; pKa ([6]; pKa2): 9.76; logD [1]: -0.495
